In ChEMBL document CHEMBL2040734, “Benzothiazoles: search for anticancer agents” (2012):

Legend:
Assay type in all cases: functional
[1] = test system: SF-268; assay: Cytotoxicity against human SF268 cells assessed as cell growth at 1 uM after 48 hrs by sulforhodamine B assay; details: SF-268, 48 h, read-out: Activity
[2] = test system: UACC-257; assay: Cytotoxicity against human UACC257 cells assessed as cell growth at 10 '-5 M after 48 hrs by sulforhodamine B assay; details: UACC-257, 48 h, read-out: Activity
[3] = test system: SK-MEL-2; assay: Cytotoxicity against human SK-MEL-2 cells assessed as cell growth at 1 uM after 48 hrs by sulforhodamine B assay; details: SK-MEL-2, 48 h, read-out: Activity
[4] = test system: NCI-H322M; assay: Cytotoxicity against human NCI-H322M cells assessed as cell growth at 0.01 uM after 48 hrs by sulforhodamine B assay; details: read-out: Activity
[5] = test system: LOX IMVI; assay: Growth inhibition of human LOXIMVI cells after 48 hrs by sulforhodamine B assay
Method in brief: (§1)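 Adherent NCI-60 lines were grown in RPMI 1640 with 5% FBS and 2 mM L-glutamine, plated at 5000–40,000 cells/well and preincubated 24 h. They were then exposed to five concentrations (0.01–100 µM, from a DMSO stock) for 48 h at 37 °C, 5% CO2. Cells were fixed with cold TCA (10% final, 60 min, 4 °C) and stained with 0.4% SRB. Dye was solubilized in 10 mM Tris base and A515 read. GI50 was derived from time-zero, control and treated absorbances.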

[6] = test system: EKVX; assay: Cytotoxicity against human EKVX cells assessed as cell growth at 0.1 uM after 48 hrs by sulforhodamine B assay; details: read-out: Activity
Method in brief: (§2)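 Five-dose NCI panel run at 0.01, 0.1, 1, 10 and 100 µM. Cells were in RPMI 1640 with 5% FBS and 2 mM L-glutamine, seeded at 5000–40,000 cells/well and pre-incubated 24 h. Drug was diluted from a DMSO stock into medium with 50 µg/ml gentamicin. Exposure was 48 h at 37 °C, 5% CO2. Cells were fixed with cold TCA and stained with 0.4% SRB, read at 515 nm. Percent growth came from time-zero, control and test absorbances.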

[7] = test system: SK-MEL-2; assay: Cytotoxicity against human SK-MEL-2 cells assessed as cell growth at 100 uM after 48 hrs by sulforhodamine B assay; details: SK-MEL-2, 48 h, read-out: Activity
[8] = test system: CCRF-CEM; assay: Cytotoxicity against human CCRF-CEM cells assessed as cell growth at 0.1 uM after 48 hrs by sulforhodamine B assay; details: read-out: Activity
Method in brief: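 CCRF-CEM suspension leukemia cells in RPMI 1640 with 5% FBS and 2 mM L-glutamine, plated 24 h before dosing. Five concentrations (0.01–100 µM) were applied from a DMSO stock for 48 h at 37 °C. Settled cells were fixed with 80% TCA (final 16%) and stained with SRB, with read-out at 515 nm. Percent growth was derived from time-zero and control absorbances.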

[9] = test system: MCF7; assay: Cytotoxicity against human MCF7 cells assessed as cell growth at 10 '-5 M after 48 hrs by sulforhodamine B assay; details: MCF7, 48 h, read-out: Activity
[10] = test system: Malme-3M; assay: Cytotoxicity against human MALME-3M cells assessed as cell growth at 1 uM after 48 hrs by sulforhodamine B assay; details: read-out: Activity
[11] = test system: COLO 205; assay: Cytotoxicity against human COLO205 cells assessed as cell growth at 0.01 uM after 48 hrs by sulforhodamine B assay; details: COLO 205, 48 h, read-out: Activity
Method in brief: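 NCI-60 five-dose screen. Cells were grown in RPMI 1640 with 5% FBS and 2 mM L-glutamine and preincubated 24 h. Compound (DMSO stock) was tested at 0.01, 0.1, 1, 10 and 100 µM for 48 h at 37 °C. Cells were fixed in situ with cold TCA (final 10%) and stained with 0.4% SRB. A515 was read, and percent growth was calculated against time-zero and control plates.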

[12] = test system: RPMI-8226; assay: Cytotoxicity against human RPMI8226 cells assessed as cell growth at 1 uM after 48 hrs by sulforhodamine B assay; details: RPMI-8226, 48 h, read-out: Activity
[13] = test system: SK-MEL-2; assay: Cytotoxicity against human SK-MEL-2 cells assessed as cell growth at 0.01 uM after 48 hrs by sulforhodamine B assay; details: SK-MEL-2, 48 h, read-out: Activity
[14] = test system: LOX IMVI; assay: Cytotoxicity against human LOXIMVI cells assessed as cell growth at 100 uM after 48 hrs by sulforhodamine B assay; details: read-out: Activity
[15] = test system: OVCAR-8; assay: Cytotoxicity against human OVCAR8 cells assessed as cell growth at 0.01 uM after 48 hrs by sulforhodamine B assay; details: OVCAR-8, 48 h, read-out: Activity
[16] = test system: M14; assay: Cytotoxicity against human M14 cells assessed as cell growth at 10 '-5 M after 48 hrs by sulforhodamine B assay; details: M14, 48 h, read-out: Activity
[17] = test system: SK-OV-3; assay: Cytotoxicity against human SKOV3 cells assessed as cell growth at 10 '-5 M after 48 hrs by sulforhodamine B assay; details: SK-OV-3, 48 h, read-out: Activity
[18] = test system: OVCAR-4; assay: Cytotoxicity against human OVCAR4 cells assessed as cell growth at 1 uM after 48 hrs by sulforhodamine B assay; details: OVCAR-4, 48 h, read-out: Activity
[19] = Cytotoxicity against human Hs 578T cells assessed as cell growth at 1 uM after 48 hrs by sulforhodamine B assay; details: read-out: Activity; method in brief: as §2
[20] = test system: LOX IMVI; assay: Cytotoxicity against human LOXIMVI cells assessed as cell growth at 10 uM after 48 hrs by sulforhodamine B assay; details: read-out: Activity
[21] = test system: NCI-H522; assay: Growth inhibition of human NCI-H522 cells after 48 hrs by sulforhodamine B assay; details: NCI-H522, 48 h; method in brief: as §1
[22] = test system: UACC-257; assay: Cytotoxicity against human UACC257 cells assessed as cell growth at 100 uM after 48 hrs by sulforhodamine B assay; details: UACC-257, 48 h, read-out: Activity
[23] = test system: LOX IMVI; assay: Cytotoxicity against human LOXIMVI cells assessed as cell growth at 1 uM after 48 hrs by sulforhodamine B assay; details: read-out: Activity
[24] = test system: IGROV-1; assay: Cytotoxicity against human IGROV1 cells assessed as cell growth at 100 uM after 48 hrs by sulforhodamine B assay; details: IGROV-1, 48 h, read-out: Activity
[25] = test system: PC-3; assay: Cytotoxicity against human PC3 cells assessed as cell growth at 0.01 uM after 48 hrs by sulforhodamine B assay; details: PC-3, 48 h, read-out: Activity
[26] = test system: SK-MEL-5; assay: Cytotoxicity against human SK-MEL-5 cells assessed as cell growth at 0.01 uM after 48 hrs by sulforhodamine B assay; details: SK-MEL-5, 48 h, read-out: Activity
[27] = test system: KM12; assay: Cytotoxicity against human KM12 cells assessed as cell growth at 100 uM after 48 hrs by sulforhodamine B assay; details: KM12, 48 h, read-out: Activity
[28] = test system: NCI-H522; assay: Cytotoxicity against human NCI-H522 cells assessed as cell growth at 1 uM after 48 hrs by sulforhodamine B assay; details: NCI-H522, 48 h, read-out: Activity
[29] = test system: NCI-H522; assay: Cytotoxicity against human NCI-H522 cells assessed as cell growth at 0.01 uM after 48 hrs by sulforhodamine B assay; details: NCI-H522, 48 h, read-out: Activity
[30] = test system: NCI-H322M; assay: Cytotoxicity against human NCI-H322M cells assessed as cell growth at 10 uM after 48 hrs by sulforhodamine B assay; details: read-out: Activity

Cc1ccc2nc(Nc3c(C)cccc3C)sc2c1
growth at 1 µM [1]: 79%
growth at 10 µM [2]: 56.1%
growth at 1 µM [3]: 67%
growth at 0.01 µM [4]: 97%
LC50 [5]: > 100 µM
TGI [5]: > 100 µM
growth at 0.1 µM [6]: 89%
growth at 100 µM [7]: 53%
growth at 0.1 µM [8]: 89%
growth at 10 µM [9]: 19.8%
growth at 1 µM [10]: 57%
growth at 0.01 µM [11]: 107%
growth at 1 µM [12]: 75%
growth at 0.01 µM [13]: 94%
growth at 100 µM [14]: 57%
growth at 0.01 µM [15]: 103%
growth at 10 µM [16]: 26.2%
growth at 10 µM [17]: 47.1%
growth at 1 µM [18]: 71%
growth at 1 µM [19]: 64%
growth at 10 µM [20]: 23%
GI50 [21]: 0.552 µM
TGI [21]: > 100 µM
CC50 ([21]; read-out: LC50 (the source's name)): > 100 µM
growth at 100 µM [22]: 73%
growth at 1 µM [23]: 62%
growth at 100 µM [24]: 33%
growth at 0.01 µM [25]: 102%
growth at 0.01 µM [26]: 95%
growth at 100 µM [27]: 48%
growth at 1 µM [28]: 38%
growth at 0.01 µM [29]: 85%
growth at 10 µM [30]: 67%

Clc1cccc(Cl)c1Nc1nc2cccc(Cl)c2s1
growth at 1 µM [1]: 62%
growth at 10 µM [2]: -33.3%
growth at 1 µM [3]: 71%
growth at 0.01 µM [4]: 92%
GI50 [5]: 1.09 µM
TGI [5]: 2.51 µM
growth at 0.1 µM [6]: 82%
growth at 100 µM [7]: -44%
growth at 0.1 µM [8]: 93%
growth at 10 µM [9]: -14.7%
growth at 1 µM [10]: 52%
growth at 0.01 µM [11]: 105%
growth at 1 µM [12]: 46%
growth at 0.01 µM [13]: 98%
growth at 100 µM [14]: -21%
growth at 0.01 µM [15]: 101%
growth at 10 µM [16]: -61.3%
growth at 10 µM [17]: 6.87%
growth at 1 µM [18]: 44%
growth at 1 µM [19]: 49%
growth at 10 µM [20]: -83%
GI50 [21]: 1.02 µM
TGI [21]: 2.61 µM
growth at 100 µM [22]: -67%
growth at 1 µM [23]: 55%
growth at 100 µM [24]: -55%
growth at 0.01 µM [25]: 96%
growth at 0.01 µM [26]: 94%
growth at 100 µM [27]: -98%
growth at 1 µM [28]: 51%
growth at 0.01 µM [29]: 88%
growth at 10 µM [30]: -83%
